In ChEMBL document CHEMBL3585295, “Synthesis and discovery of (I-3,II-3)-biacacetin as a novel non-zinc binding inhibitor of MMP-2 and MMP-9” (Bioorg Med Chem, 2015):
Active and inactive are the calls of the source. The calls are words filed in the database; no cut-off is given here.

How the values were obtained:
[1] = molecular target: 72 kDa type IV collagenase (Homo sapiens) (UniProt P08253); assay: Inhibition of MMP-2 activity in human HT1080 cells at 5 uM by gelatin zymography; format: cell-based; conditions: HT-1080
Sequence of 72 kDa type IV collagenase (Homo sapiens) (P08253 110-660 limits assumed): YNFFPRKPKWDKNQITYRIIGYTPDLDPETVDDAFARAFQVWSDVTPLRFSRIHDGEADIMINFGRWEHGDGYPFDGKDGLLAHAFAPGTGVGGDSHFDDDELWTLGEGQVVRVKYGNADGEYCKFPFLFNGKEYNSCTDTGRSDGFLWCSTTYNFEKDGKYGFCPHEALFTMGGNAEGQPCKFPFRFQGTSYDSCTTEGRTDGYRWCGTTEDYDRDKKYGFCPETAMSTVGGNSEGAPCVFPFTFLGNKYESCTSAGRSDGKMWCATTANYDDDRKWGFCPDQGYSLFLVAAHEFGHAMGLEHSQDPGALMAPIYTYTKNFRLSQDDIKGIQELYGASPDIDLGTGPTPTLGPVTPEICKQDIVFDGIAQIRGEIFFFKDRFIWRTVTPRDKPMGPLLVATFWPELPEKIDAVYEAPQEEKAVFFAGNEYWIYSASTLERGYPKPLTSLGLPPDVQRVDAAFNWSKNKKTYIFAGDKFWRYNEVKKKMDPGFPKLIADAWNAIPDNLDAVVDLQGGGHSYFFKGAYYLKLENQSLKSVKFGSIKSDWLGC
Procedure, shortened: (§1)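 HT1080 human fibrosarcoma cells grown in DMEM with 10% FBS; cells treated with compound, 0.5% DMSO as vehicle control, dose series 2.5–10 µM. Conditioned media run on 10% polyacrylamide/0.4% SDS gels containing 2 mg/ml gelatin, non-reducing, 120 V 150 min. Gels washed in 2.5% Triton X-100 30 min, developed overnight at 37 °C (50 mM Tris–HCl pH 7.6, 200 mM NaCl, 5 mM CaCl2, 0.2% Brij-35). Bands quantified densitometrically as % inhibition; triplicates, three independent experiments.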

[2] = molecular target: Matrix metalloproteinase-9 (Homo sapiens) (UniProt P14780); assay: Inhibition of MMP-9 activity in human HT1080 cells at 5 uM by gelatin zymography; format: cell-based; conditions: HT-1080; procedure, shortened: as §1
Sequence of Matrix metalloproteinase-9 (Homo sapiens) (P14780 whole entry): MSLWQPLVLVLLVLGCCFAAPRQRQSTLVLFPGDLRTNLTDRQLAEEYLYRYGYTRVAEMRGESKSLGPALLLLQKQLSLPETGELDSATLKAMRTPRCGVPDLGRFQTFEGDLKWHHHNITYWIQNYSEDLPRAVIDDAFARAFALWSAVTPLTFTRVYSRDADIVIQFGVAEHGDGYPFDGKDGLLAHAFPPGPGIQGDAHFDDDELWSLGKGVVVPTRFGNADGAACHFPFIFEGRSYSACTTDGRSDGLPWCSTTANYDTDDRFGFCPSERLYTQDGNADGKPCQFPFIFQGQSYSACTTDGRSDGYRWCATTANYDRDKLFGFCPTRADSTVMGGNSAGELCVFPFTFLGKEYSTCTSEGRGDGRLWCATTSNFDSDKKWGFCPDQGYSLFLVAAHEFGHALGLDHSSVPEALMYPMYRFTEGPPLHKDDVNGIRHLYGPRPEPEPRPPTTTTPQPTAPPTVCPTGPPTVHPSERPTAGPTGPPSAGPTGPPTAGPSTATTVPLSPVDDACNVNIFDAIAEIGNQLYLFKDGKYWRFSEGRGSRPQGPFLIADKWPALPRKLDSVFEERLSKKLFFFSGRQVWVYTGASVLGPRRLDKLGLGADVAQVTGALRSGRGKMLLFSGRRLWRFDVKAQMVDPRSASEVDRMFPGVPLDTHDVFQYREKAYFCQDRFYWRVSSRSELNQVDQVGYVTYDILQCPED

[3] = molecular target: 72 kDa type IV collagenase (Homo sapiens) (UniProt P08253); assay: Inhibition of MMP-2 activity in human HT1080 cells at 10 uM by gelatin zymography; format: cell-based; conditions: HT-1080; procedure, shortened: as §1
[4] = molecular target: Matrix metalloproteinase-9 (Homo sapiens) (UniProt P14780); assay: Inhibition of MMP-9 activity in human HT1080 cells at 10 uM by gelatin zymography; format: cell-based; conditions: HT-1080; procedure, shortened: as §1
[5] = molecular target: 72 kDa type IV collagenase (Homo sapiens) (UniProt P08253); assay: Inhibition of MMP-2 activity in human HT1080 cells by gelatin zymography; format: cell-based; conditions: HT-1080; procedure, shortened: as §1
[6] = molecular target: Matrix metalloproteinase-9 (Homo sapiens) (UniProt P14780); assay: Inhibition of MMP-9 activity in human HT1080 cells by gelatin zymography; format: cell-based; conditions: HT-1080; procedure, shortened: as §1
[7] = molecular target: Matrix metalloproteinase 2/9 (Homo sapiens) (UniProt P08253+P14780); assay: Inhibition of MMP2/9 in human HT1080 cells assessed as reduction in degradation of fluorescien gelatin at 5 uM after 24 hrs by gelatin degradation assay; format: cell-based; conditions: HT-1080
Sequence of Matrix metalloproteinase 2/9 (Homo sapiens) (P08253 whole entry, looked up): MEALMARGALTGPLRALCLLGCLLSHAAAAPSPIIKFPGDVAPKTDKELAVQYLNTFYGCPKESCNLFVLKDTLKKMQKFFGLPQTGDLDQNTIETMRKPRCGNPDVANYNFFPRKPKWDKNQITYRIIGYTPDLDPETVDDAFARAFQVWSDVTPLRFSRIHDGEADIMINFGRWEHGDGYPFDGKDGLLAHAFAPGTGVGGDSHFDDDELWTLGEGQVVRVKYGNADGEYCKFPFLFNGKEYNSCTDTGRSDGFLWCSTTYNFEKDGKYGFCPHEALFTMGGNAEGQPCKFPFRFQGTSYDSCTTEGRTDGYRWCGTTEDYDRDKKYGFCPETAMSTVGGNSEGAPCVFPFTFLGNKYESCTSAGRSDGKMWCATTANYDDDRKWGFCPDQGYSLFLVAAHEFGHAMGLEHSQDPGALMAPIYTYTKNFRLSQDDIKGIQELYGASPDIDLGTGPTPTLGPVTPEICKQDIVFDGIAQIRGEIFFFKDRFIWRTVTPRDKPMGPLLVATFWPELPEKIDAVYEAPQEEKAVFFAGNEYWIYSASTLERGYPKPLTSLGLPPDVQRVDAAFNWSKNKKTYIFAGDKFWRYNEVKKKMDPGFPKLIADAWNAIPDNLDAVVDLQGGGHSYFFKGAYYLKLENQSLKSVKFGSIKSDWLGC
Sequence of Matrix metalloproteinase 2/9 (Homo sapiens) (P14780 whole entry, looked up): as the sequence (P14780 whole entry) above
Procedure, shortened: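 HT1080 cells exposed to 5 µM compound for 24 h at 37 °C on fluorescent gelatin. Cells then fixed, mounted in antifade reagent and imaged by inverted fluorescence microscopy. Degradation of the fluorescent gelatin compared with control.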

[8] = Cytotoxicity against human HT1080 cells up to 7.5 uM; format: cell-based; conditions: ht-1080
[9] = tested on: HT-1080; assay: Inhibition of cell migration in human HT1080 cells at 5 uM after 24 hrs by transwell migration assay; format: functional, cell-based
Procedure, shortened: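 Transwell migration: 8 × 10^4 HT1080 cells in serum-free medium with compound placed in upper chamber; lower chamber held DMEM with 10% FBS as attractant. After 24 h, non-migrated cells swabbed off; migrated cells stained with crystal violet and counted in five random fields, expressed as % of control.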

Row | inhibition [3] | inhibition [5] | inhibition [6] | Compound | other results
1 |  |  |  | COc1ccc(-c2cc(=O)c3c(O)cc(O)cc3o2)cc1 | inhibition [1]: inactive; inhibition [2]: inactive
2 | inactive |  |  | O=c1c(-c2c(-c3ccccc3)oc3cc(O)ccc3c2=O)c(-c2ccccc2)oc2cc(O)ccc12 | inhibition [4]: inactive
3 | Active |  |  | O=c1c(-c2c(-c3ccco3)oc3ccccc3c2=O)c(-c2ccco2)oc2ccccc12 | 
4 |  | inactive | inactive | COc1ccccc1-c1oc2ccccc2c(=O)c1-c1c(-c2ccccc2OC)oc2ccccc2c1=O | 
5 | inactive |  |  | O=c1c(-c2c(/C=C/c3ccccc3)oc3ccccc3c2=O)c(/C=C/c2ccccc2)oc2ccccc12 | inhibition [4]: inactive
6 |  | inactive | inactive | COc1ccc(-c2oc3cc(OC)cc(OC)c3c(=O)c2-c2c(-c3ccc(OC)cc3)oc3cc(OC)cc(OC)c3c2=O)cc1 | 
7 |  | inactive | inactive | COc1ccc2c(=O)c(-c3c(-c4ccccc4)oc4cc(OC)ccc4c3=O)c(-c3ccccc3)oc2c1 | 
8 | 90% | Dose-dependent effect | Dose-dependent effect | COc1ccc(-c2oc3cc(O)cc(O)c3c(=O)c2-c2c(-c3ccc(OC)cc3)oc3cc(O)cc(O)c3c2=O)cc1 | inhibition [4]: 90%; inhibition [7]: Active; Activity [8]: Non-toxic; inhibition [1]: 60%; inhibition [2]: 90%; inhibition [9]: Active
9 |  | inactive | inactive | COc1ccc(-c2oc3ccccc3c(=O)c2-c2c(-c3ccc(OC)cc3)oc3ccccc3c2=O)cc1 | 
10 | Active |  |  | COc1ccc(-c2oc3cc(O)cc(O)c3c(=O)c2-c2c(-c3ccc(OC)c(OC)c3)oc3cc(O)cc(O)c3c2=O)cc1OC | 
11 |  | inactive | inactive | COc1cc(OC)c2c(=O)c(-c3c(-c4ccccc4)oc4cc(OC)cc(OC)c4c3=O)c(-c3ccccc3)oc2c1 | 
